Source: ChEMBL document CHEMBL3259629, “Discovery and optimization of piperidyl-1,2,3-triazole ureas as potent, selective, and in vivo-active inhibitors of α/β-hydrolase domain containing 6 (ABHD6)” (J Med Chem, 2013)
Active and inactive are the calls of the source. No cut-off for these calls is given here.

What was measured:
[1] = target: T1, Lysosomal protective protein (Mus musculus) (UniProt P16675); settings: Neuro2a, 3 nM
T1 sequence (whole entry): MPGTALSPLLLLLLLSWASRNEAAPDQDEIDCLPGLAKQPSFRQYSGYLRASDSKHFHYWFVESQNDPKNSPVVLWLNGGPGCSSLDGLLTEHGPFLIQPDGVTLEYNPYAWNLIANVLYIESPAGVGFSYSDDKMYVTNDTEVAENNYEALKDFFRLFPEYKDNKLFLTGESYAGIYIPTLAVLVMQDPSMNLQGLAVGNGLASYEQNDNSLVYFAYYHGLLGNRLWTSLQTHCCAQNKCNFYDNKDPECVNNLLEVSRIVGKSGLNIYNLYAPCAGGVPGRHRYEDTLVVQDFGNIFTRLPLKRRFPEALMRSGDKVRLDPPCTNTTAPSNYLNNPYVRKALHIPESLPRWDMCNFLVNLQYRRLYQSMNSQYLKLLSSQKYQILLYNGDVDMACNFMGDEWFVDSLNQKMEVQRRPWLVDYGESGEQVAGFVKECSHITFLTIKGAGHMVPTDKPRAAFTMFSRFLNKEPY

[2] = test system: Mus musculus; test: In vivo inhibition of ABHD6 in C57Bl/6 mouse liver at 20 mg/kg, ip after 4 hrs by FP-rhodamine/HT-10-labelled gel-based competitive assay; format: functional, organism-based; set-up: dose 20 mg/kg
Method in brief: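 C57Bl/6 mice dosed i.p. at 1–40 mg kg⁻¹ in 18:1:1 saline/ethanol/PEG40, 10 μL g⁻¹, for 4 hr, then killed. Brain and liver membrane proteomes labelled with FP-rhodamine or HT-01 (1 μM, 30 min, 37 °C) and resolved by SDS-PAGE with in-gel fluorescence scanning.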

[3] = target: T2, Platelet-activating factor acetylhydrolase IB subunit alpha1 (Mus musculus) (UniProt Q61205); settings: Neuro2a, 3 nM
T2 sequence (whole entry): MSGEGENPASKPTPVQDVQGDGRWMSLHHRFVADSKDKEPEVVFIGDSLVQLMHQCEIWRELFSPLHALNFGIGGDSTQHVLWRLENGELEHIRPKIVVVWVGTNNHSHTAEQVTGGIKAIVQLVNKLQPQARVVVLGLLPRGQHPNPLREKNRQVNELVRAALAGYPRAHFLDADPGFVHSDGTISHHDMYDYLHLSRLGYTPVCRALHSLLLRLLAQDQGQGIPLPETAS

[4] = target: T3, Phospholipase DDHD1 (Mus musculus) (UniProt Q80YA3); settings: Neuro2a, 3 nM
T3 sequence (whole entry): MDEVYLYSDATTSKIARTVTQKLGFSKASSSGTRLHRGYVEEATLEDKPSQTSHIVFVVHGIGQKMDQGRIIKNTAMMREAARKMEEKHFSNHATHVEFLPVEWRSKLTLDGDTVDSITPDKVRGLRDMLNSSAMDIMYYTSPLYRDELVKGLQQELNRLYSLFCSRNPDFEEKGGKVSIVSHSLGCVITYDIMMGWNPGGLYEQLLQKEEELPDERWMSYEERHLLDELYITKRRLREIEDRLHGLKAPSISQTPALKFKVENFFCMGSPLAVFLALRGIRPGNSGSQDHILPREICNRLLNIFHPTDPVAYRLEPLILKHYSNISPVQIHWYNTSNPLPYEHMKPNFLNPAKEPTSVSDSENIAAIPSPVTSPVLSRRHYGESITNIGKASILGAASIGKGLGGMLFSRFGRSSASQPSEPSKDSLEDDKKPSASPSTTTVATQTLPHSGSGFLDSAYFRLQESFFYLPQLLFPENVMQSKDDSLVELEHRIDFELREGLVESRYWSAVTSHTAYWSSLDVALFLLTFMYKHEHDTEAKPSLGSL

[5] = target: 1-acylglycerol-3-phosphate O-acyltransferase ABHD5 (Mus musculus) (UniProt Q9DBL9); settings: Neuro2a, 3 nM
[6] = target: T4, Marginal zone B- and B1-cell-specific protein (Mus musculus) (UniProt Q9D8I1); settings: Neuro2a, 3 nM
T4 sequence (whole entry): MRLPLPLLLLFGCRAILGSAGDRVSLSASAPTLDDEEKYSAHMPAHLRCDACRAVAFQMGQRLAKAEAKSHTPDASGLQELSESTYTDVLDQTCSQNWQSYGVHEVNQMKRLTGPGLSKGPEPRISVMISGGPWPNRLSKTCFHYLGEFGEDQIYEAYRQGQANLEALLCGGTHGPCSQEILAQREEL

[7] = target: Acyl-protein thioesterase 1 (Mus musculus) (UniProt P97823); test: Inhibition of FP-rhodamine-labelled recombinant mouse LYPLA1 at 10 uM preincubated for 30 mins followed by FP-rhodamine labelling measured after 30 mins by gel-based competitive ABPP assay
[8] = target: T5, Lysosomal phospholipase A and acyltransferase (Mus musculus) (UniProt Q8VEB4); settings: Neuro2a, 3 nM
T5 sequence (whole entry): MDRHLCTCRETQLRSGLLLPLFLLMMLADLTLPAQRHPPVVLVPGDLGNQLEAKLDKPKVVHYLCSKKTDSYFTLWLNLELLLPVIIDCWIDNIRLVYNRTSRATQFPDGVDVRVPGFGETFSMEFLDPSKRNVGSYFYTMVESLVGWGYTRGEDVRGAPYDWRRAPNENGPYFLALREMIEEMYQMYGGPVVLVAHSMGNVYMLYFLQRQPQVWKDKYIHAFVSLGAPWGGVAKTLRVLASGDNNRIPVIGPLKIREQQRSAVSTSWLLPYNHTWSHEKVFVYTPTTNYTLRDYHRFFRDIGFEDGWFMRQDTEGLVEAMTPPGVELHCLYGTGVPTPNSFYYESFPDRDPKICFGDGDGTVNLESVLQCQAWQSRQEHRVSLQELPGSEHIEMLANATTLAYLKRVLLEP

[9] = test system: Mus musculus; test: In vivo inhibition of carboxylesterase-1 in C57Bl/6 mouse brain at 0.1 to 1 mg/kg, ip after 4 hrs by FP-rhodamine-labelled gel-based competitive ABPP assay; format: functional, organism-based
Method in brief: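 C57Bl/6 mice dosed i.p. at 0.1, 0.5 or 1 mg kg⁻¹ in 18:1:1 saline/ethanol/PEG40 (ethoxylated castor oil), 10 μL g⁻¹. Killed after 4 hr under isoflurane by cervical dislocation. Brain and liver membrane fractions (100,000 × g) labelled with FP-rhodamine or HT-01 (1 μM, 30 min, 37 °C), then SDS-PAGE and in-gel fluorescence scanning. Liver ABHD6 read from HT-01 gels.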

[10] = test system: Mus musculus; test: In vivo inhibition of ABHD6 in C57Bl/6 mouse liver at 0.1 mg/kg, ip after 4 hrs by HT-10-labelled gel-based competitive ABPP assay; format: functional; settings: C57Bl/6, Liver, route intraperitoneal
Method in brief: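 C57Bl/6 mice dosed i.p. (18:1:1 v/v/v saline/ethanol/PEG40, 10 μL g⁻¹) across 0.1–1 mg kg⁻¹; after 4 hr, anesthetized with isoflurane, euthanized, liver membrane fraction isolated (Dounce homogenization in PBS pH 7.5, 1,400 × g then 100,000 × g spin). Proteome labeled with HT-01 (1 μM, 30 min, 37 °C), SDS-PAGE, in-gel fluorescence; ABHD6 activity versus vehicle.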

Sequence of 1-acylglycerol-3-phosphate O-acyltransferase ABHD5 (Mus musculus) (Q9DBL9 whole entry, looked up): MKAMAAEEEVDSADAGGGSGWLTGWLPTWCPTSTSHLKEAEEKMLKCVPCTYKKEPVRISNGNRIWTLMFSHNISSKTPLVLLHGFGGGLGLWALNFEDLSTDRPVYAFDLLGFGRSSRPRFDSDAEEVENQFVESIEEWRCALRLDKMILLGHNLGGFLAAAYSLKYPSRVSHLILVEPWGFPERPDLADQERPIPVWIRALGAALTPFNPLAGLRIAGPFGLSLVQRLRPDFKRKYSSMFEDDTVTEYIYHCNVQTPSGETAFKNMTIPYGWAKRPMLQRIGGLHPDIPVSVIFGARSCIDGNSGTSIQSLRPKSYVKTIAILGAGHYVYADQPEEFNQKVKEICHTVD
Sequence of Acyl-protein thioesterase 1 (Mus musculus) (P97823 whole entry): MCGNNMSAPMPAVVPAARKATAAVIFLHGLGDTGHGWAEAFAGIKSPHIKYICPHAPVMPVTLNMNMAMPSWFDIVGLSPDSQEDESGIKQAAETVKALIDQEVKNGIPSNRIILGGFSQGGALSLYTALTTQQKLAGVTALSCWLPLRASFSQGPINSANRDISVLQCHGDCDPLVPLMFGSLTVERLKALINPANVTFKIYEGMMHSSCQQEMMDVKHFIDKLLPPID

| Structure (SMILES) | inhibition [1] | inhibition [2] | inhibition [3] | inhibition [4] | inhibition [5] | inhibition [6] | inhibition [7] | inhibition [8] | inhibition [9] | inhibition in vivo at 0.1 mg/kg [10] |
| --- | --- | --- | --- | --- | --- | --- | --- | --- | --- | --- |
| O=C(c1cccc(-c2ccc(-c3cn(C(=O)N4CCCCC4c4ccccc4)nn3)cc2)c1)N1CCCCC1 (racemic) | < 50% | Active | < 50% | < 50% | < 50% | < 50% | Active | < 50% |  |  |
| O=C(N1CCCCC1c1ccccc1)n1cc(-c2ccc(-c3cccc(CO)c3)cc2)nn1 (racemic) | < 50% | Active | < 50% | < 50% | < 50% | < 50% | Active | < 50% | Active | 80% |
| O=C(O)c1cccc(-c2ccc(-c3cn(C(=O)N4CCCCC4Cc4ccccc4)nn3)cc2)c1 (racemic) | < 50% | Active | < 50% | < 50% | < 50% | < 50% |  | < 50% | inactive | 80% |
